This passage reports IC50 results from ChEMBL document CHEMBL3091450, “Melosuavines A-H, cytotoxic bisindole alkaloid derivatives from Melodinus suaveolens” (J Nat Prod, 2013).

The structures appear in SMILES notation.

Type in all cases: functional, cell-based
Assay [1] in a line: Cytotoxicity against human […] cells after 48 hrs by MTT assay. In short, it runs like this:
(§1)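 Cells kept in RPMI-1640 or DMEM with 10% FBS, 37 °C, 5% CO2. Adherent lines plated and left 12 h to attach; suspension cells (HL-60) plated at 1 × 10^5 cells/mL just before dosing. Compounds in DMSO at 0.064, 0.32, 1.6, 8 and 40 μM, triplicate wells, 48 h; cisplatin positive control. MTT viability read-out, IC50 by Reed and Muench method.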
(In general: Tetrazolium assays rely on reduction of a dye to a coloured formazan, in cell work by metabolically active cells.)

Another assay concerns MCF7. As to the kind of experiment: Cytotoxicity against human MCF7 cells after 48 hrs by MTT assay. The following applies: MCF7, 48 h. In short, it runs like this: as §1
A further assay concerns SW480. Nature of the assay: Cytotoxicity against human SW480 cells after 48 hrs by MTT assay. The following applies: SW480, 48 h. Summed up:
as §1

The test system of a further assay is A549. As to the kind of experiment: Cytotoxicity against human A549 cells after 48 hrs by MTT assay. The following applies: A549, 48 h. In short, it runs like this:
as §1

The test system of a further assay is HL-60. Nature of the assay: Cytotoxicity against human HL60 cells after 48 hrs by MTT assay. The following applies: HL-60, 48 h. Summed up:
as §1

Take `CC[C@]12C=CCN3CCc4c(n(c5ccccc45)[C@@H](c4cc5c(cc4O)NC4=C(C(=O)OC)C[C@]6(CC)C=CCN7CC[C@@]45[C@@H]76)C1)[C@@H]32`: the IC50 – broadly, the concentration needed to halve the response being measured – in assay [1] worked out at 10 µM; in the assay with MCF7, 9.5 µM; in the assay with SW480, 9.7 µM; with A549, 14.3 µM; in the assay on HL-60, 3.6 µM.

`CC[C@]12C=CCN3CC[C@]4(C(=C(C(=O)OC)C1)Nc1cc(O)c([C@@H]5[C@@H]6O[C@@H]6[C@@]6(CC)CC(C(=O)OC)=C7Nc8cc(O)ccc8[C@@]78CCN5[C@@H]68)cc14)[C@@H]32` (relative stereo): the IC50 amounted to 13.8 µM in assay [1]; 11.6 µM in the assay with MCF7; 14.4 µM in the assay with SW480; 9.7 µM in the assay with A549; 5.5 µM with HL-60.

For the molecule `CC[C@]12C=CCN3CC[C@]4(C(=C(C(=O)OC)C1)Nc1cc(O)c([C@H]5C=C[C@@]6(CC)CC(C(=O)OC)=C7Nc8cc(O)ccc8[C@@]78CCN5[C@@H]68)cc14)[C@@H]32` (relative stereo), the IC50 turned out to be 12.6 µM in assay [1]; 10.7 µM in the assay on MCF7; 12.5 µM in the assay on SW480; 12.4 µM in the assay with A549; 4.8 µM with HL-60.

Regarding `CC[C@]12C=CCN3CC[C@]4(C(=C(C(=O)OC)C1)Nc1cc(O)c([C@@H]5C=C[C@@]6(CC)CC(C(=O)OC)=C7Nc8cc(O)ccc8[C@@]78CCN5[C@@H]68)cc14)[C@@H]32` (relative stereo), the IC50 in assay [1] was 3.6 µM; in the assay with MCF7 it was 6.6 µM; with SW480, 4 µM; with A549, 7.5 µM; in the assay with HL-60, 3.5 µM.

Take `CC[C@]12C=CCN3CC[C@]4(C(=C(C(=O)OC)C1)Nc1cc(O)c([C@@H]5[C@@H]6O[C@@H]6[C@]67CC[C@@]8(Nc9ccccc9[C@@]89CCN5[C@@H]69)[C@H](C(=O)OC)C7)cc14)[C@@H]32` (relative stereo): the IC50 (in assay [1]; in the assay on MCF7; with SW480; with A549; with HL-60) was greater than 40 µM in each case.

With `C=C[C@]12C=CCN3[C@@H](c4cc5c(cc4O)NC4=C(C(=O)OC)C[C@]6(CC)C=CCN7CC[C@@]45[C@@H]76)C[C@@]4(c5ccccc5NC(=O)[C@]4(C(=O)OC)C1)[C@@H]32` (relative stereo), the IC50 in assay [1] was 29 µM; in the assay on MCF7, greater than 40 µM; in the assay with SW480, greater than 40 µM; in the assay on A549, greater than 40 µM; with HL-60 it was 17.6 µM.

`CC[C@]12C=CCN3CC[C@]4(C(=C(C(=O)OC)C1)Nc1cc(O)c([C@@H]5C[C@]67c8ccccc8N[C@@]68CC[C@]6(C=CCN5[C@@H]67)C[C@H]8C(=O)OC)cc14)[C@@H]32` (relative stereo): the IC50 in assay [1] came out at 3.1 µM; in the assay with MCF7, 9.5 µM; in the assay with SW480, 3.8 µM; in the assay with A549 it was 3.4 µM; in the assay with HL-60 it was 1 µM.

For `C=C[C@]12C=C[C@H](c3cc4c(cc3O)NC3=C(C(=O)OC)C[C@]5(CC)C=CCN6CC[C@@]34[C@@H]65)N3CC[C@@]4(c5ccccc5NC(=O)[C@]4(C(=O)OC)C1)[C@@H]32` (relative stereo), the IC50 in assay [1] came out at 5.9 µM; with MCF7, 11.6 µM; in the assay on SW480 it was 9.8 µM; in the assay on A549, 11 µM; in the assay on HL-60, 2.6 µM.

Take `C=C[C@]12C=C[C@@H](c3cc4c(cc3O)NC3=C(C(=O)OC)C[C@]5(CC)C=CCN6CC[C@@]34[C@@H]65)N3CC[C@@]4(c5ccccc5NC(=O)[C@]4(C(=O)OC)C1)[C@@H]32` (relative stereo): the 50% inhibitory concentration (IC50) in assay [1] came to 3.1 µM; with MCF7, 6.1 µM; in the assay on SW480 it was 2.9 µM; in the assay with A549, 8.9 µM; in the assay with HL-60, 2.8 µM.

As to `CC[C@]12C=CCN3CCc4c(n(c5ccccc45)[C@@H](c4cc5c(cc4OC)NC4=C(C(=O)OC)C[C@]6(CC)C=CCN7CC[C@@]45[C@@H]76)C1)[C@@H]32` (relative stereo), the half-inhibitory concentration (IC50) (in assay [1]; with MCF7; in the assay on SW480; with A549; in the assay with HL-60) was greater than 40 µM in each case.
